Laboratory results as given in ChEMBL document CHEMBL1131382, “Structure-activity relationship of new growth inhibitors of Trypanosoma cruzi” (J Med Chem, 1998).

Assays:
[1] = tested on: Trypanosoma cruzi; assay: Concentration required to inhibit proliferation of the epimastigote form of Trypanosoma cruzi; format: functional, organism-based
How it was run: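 T. cruzi epimastigotes (Y strain) at 28 °C in brain–heart infusion (37 g/L) with hemin (20 mg/L) and 10% newborn calf serum; inoculum (2–3) × 10⁶ cells/mL, 1 mL. Drugs at 1, 10, 50 and 100 μg/mL, each in quadruplicate, with a drug-free control. Growth read as absorbance at 600 nm; percent inhibition from the change in absorbance of drug-treated versus control cultures between start and end.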

[2] = tested on: Trypanosoma cruzi; assay: Growth inhibition of the intracellular Trypanosoma cruzi was measured by no. of parasites per 100 myoblasts (T. cruzi ) after time gap of 72 hr at the concentration of 2.5 ug/mL; format: functional
[3] = tested on: Trypanosoma cruzi; assay: Growth inhibition of the intracellular Trypanosoma cruzi was measured by counting percentage of myoblasts with Trypanosoma cruzi parasite after 72 hr at the concentration of 1.0 (ug/mL); format: functional
[4] = tested on: Trypanosoma cruzi; assay: Growth inhibition of the intracellular Trypanosoma cruzi was measured by no. of parasites per 100 myoblasts (T. cruzi ) after time gap of 48 hr at the concentration of 2.5 ug/mL; format: functional
[5] = tested on: Trypanosoma cruzi; assay: Growth inhibition of the intracellular Trypanosoma cruzi was measured by counting percentage of myoblasts with Trypanosoma cruzi parasite after time gap of 72 hr at the concentration of 2.5 ug/mL; format: functional
[6] = tested on: Trypanosoma cruzi; assay: Growth inhibition of the intracellular Trypanosoma cruzi was measured by counting percentage of myoblasts with Trypanosoma cruzi parasite after time gap of 48 hr (with out compound); format: functional
[7] = tested on: Trypanosoma cruzi; assay: Growth inhibition of the intracellular Trypanosoma cruzi was measured by counting percentage of myoblasts with Trypanosoma cruzi parasite after 24 hr (absence of compound); format: functional
[8] = tested on: Trypanosoma cruzi; assay: Growth inhibition of the intracellular Trypanosoma cruzi was measured by no. of parasites per 100 myoblasts (T. cruzi ) after 48 hr at the concentration of 0.1 (ug/mL); format: functional
[9] = tested on: Trypanosoma cruzi; assay: Growth inhibition of the intracellular Trypanosoma cruzi was measured by no. of parasites per 100 myoblasts (T. cruzi ) after 72 hr at the concentration of 0.1 (ug/mL); format: functional
[10] = tested on: Trypanosoma cruzi; assay: Growth inhibition of the intracellular Trypanosoma cruzi was measured by no. of parasites per 100 myoblasts (T. cruzi ) after time gap of 72 hr at the concentration of 5.0 ug/mL; format: functional
[11] = tested on: Trypanosoma cruzi; assay: Growth inhibition of the intracellular Trypanosoma cruzi was measured by counting percentage of myoblasts with Trypanosoma cruzi parasite after time gap of 24 hr (with out compound); format: functional
[12] = tested on: Trypanosoma cruzi; assay: Growth inhibition of the intracellular Trypanosoma cruzi was measured by counting percentage of myoblasts with Trypanosoma cruzi parasite after time gap of 48 hr at the concentration of 5.0 ug/mL; format: functional
[13] = tested on: Trypanosoma cruzi; assay: Growth inhibition of the intracellular Trypanosoma cruzi was measured by counting percentage of myoblasts with Trypanosoma cruzi parasite after time gap of 72h( absence of compound); format: functional
[14] = tested on: Trypanosoma cruzi; assay: Growth inhibition of the intracellular Trypanosoma cruzi was measured by counting percentage of myoblasts with Trypanosoma cruzi parasite after 48 hr at the concentration of 1.0 (ug/mL); format: functional
[15] = tested on: Trypanosoma cruzi; assay: Growth inhibition of the intracellular Trypanosoma cruzi was measured by counting percentage of myoblasts with Trypanosoma cruzi parasite after time gap of 72 hr at the concentration of 1.0 ug/mL; format: functional
[16] = tested on: Trypanosoma cruzi; assay: Growth inhibition of the intracellular Trypanosoma cruzi was measured by no. of parasites per 100 myoblasts (T. cruzi ) after time gap of 72 hr (absence of compound); format: functional
[17] = tested on: Trypanosoma cruzi; assay: Growth inhibition of the intracellular Trypanosoma cruzi was measured by counting percentage of myoblasts with Trypanosoma cruzi parasite after 72 hr (absence of compound); format: functional
[18] = tested on: Trypanosoma cruzi; assay: Growth inhibition of the intracellular Trypanosoma cruzi was measured by no. of parasites per 100 myoblasts (T. cruzi ) after time gap of 72 hr at the concentration of 1.0 ug/mL; format: functional
[19] = tested on: Trypanosoma cruzi; assay: Growth inhibition of the intracellular Trypanosoma cruzi was measured by counting percentage of myoblasts with Trypanosoma cruzi parasite after 48 hr at the concentration of 0.5 (ug/mL); format: functional
[20] = tested on: Trypanosoma cruzi; assay: Growth inhibition of the intracellular Trypanosoma cruzi was measured by no. of parasites per 100 myoblasts (T. cruzi ) after time gap of 24 hr (with out compound); format: functional
[21] = tested on: Trypanosoma cruzi; assay: Growth inhibition of the intracellular Trypanosoma cruzi was measured by counting no. of parasites per 100 myoblasts (T. cruzi ) after 24 h (absence of compound); format: functional
[22] = tested on: Trypanosoma cruzi; assay: Growth inhibition of the intracellular Trypanosoma cruzi was measured by counting percentage of myoblasts with Trypanosoma cruzi parasite after time gap of 48 hr at the concentration of 2.5 ug/mL; format: functional
[23] = tested on: Trypanosoma cruzi; assay: Growth inhibition of the intracellular Trypanosoma cruzi was measured by counting percentage of myoblasts with Trypanosoma cruzi parasite after 48 hr at the concentration of 0.1 (ug/mL); format: functional
[24] = tested on: Trypanosoma cruzi; assay: Growth inhibition of the intracellular Trypanosoma cruzi was measured by counting no. of parasites per 100 myoblasts (T. cruzi ) after 48 hr (absence of compound); format: functional
[25] = tested on: Trypanosoma cruzi; assay: Growth inhibition of the intracellular Trypanosoma cruzi was measured by no. of parasites per 100 myoblasts (T. cruzi ) after 72 hr at the concentration of 1.0 (ug/mL); format: functional
[26] = tested on: Trypanosoma cruzi; assay: Growth inhibition of the intracellular Trypanosoma cruzi was measured by counting percentage of myoblasts with Trypanosoma cruzi parasite after time gap of 72 hr at the concentration of 5.0 ug/mL; format: functional
[27] = tested on: Trypanosoma cruzi; assay: Growth inhibition of the intracellular Trypanosoma cruzi was measured by no. of parasites per 100 myoblasts (T. cruzi ) after time gap of 48 hr at the concentration of 1.0 ug/mL; format: functional
[28] = tested on: Trypanosoma cruzi; assay: Growth inhibition of the intracellular Trypanosoma cruzi was measured by no. of parasites per 100 myoblasts (T. cruzi ) after time gap of 48 hr at the concentration of 5.0 ug/mL; format: functional
[29] = tested on: Trypanosoma cruzi; assay: Growth inhibition of the intracellular Trypanosoma cruzi was measured by no. of parasites per 100 myoblasts (T. cruzi ) after 48 hr at the concentration of 1.0 (ug/mL); format: functional
[30] = tested on: Trypanosoma cruzi; assay: Growth inhibition of the intracellular Trypanosoma cruzi was measured by no. of parasites per 100 myoblasts (T. cruzi ) after time gap of 48 hr (with out compound); format: functional
[31] = tested on: Trypanosoma cruzi; assay: Growth inhibition of the intracellular Trypanosoma cruzi was measured by counting percentage of myoblasts with Trypanosoma cruzi parasite after time gap of 48 hr at the concentration of 1.0 ug/mL; format: functional
[32] = tested on: Trypanosoma cruzi; assay: Growth inhibition of the intracellular Trypanosoma cruzi was measured by counting percentage of myoblasts with Trypanosoma cruzi parasite after 72 hr at the concentration of 0.1 (ug/mL); format: functional
[33] = tested on: Trypanosoma cruzi; assay: Growth inhibition of the intracellular Trypanosoma cruzi was measured by no. of parasites per 100 myoblasts (T. cruzi ) after 72 hr (absence of compound); format: functional
[34] = tested on: Trypanosoma cruzi; assay: Growth inhibition of the intracellular Trypanosoma cruzi was measured by no. of parasites per 100 myoblasts (T. cruzi ) after 72 hr at the concentration of 0.5 (ug/mL); format: functional
[35] = tested on: Trypanosoma cruzi; assay: Growth inhibition of the intracellular Trypanosoma cruzi was measured by counting percentage of myoblasts with Trypanosoma cruzi parasite after 48 hr (absence of compound); format: functional
[36] = tested on: Trypanosoma cruzi; assay: Growth inhibition of the intracellular Trypanosoma cruzi was measured by counting percentage of myoblasts with Trypanosoma cruzi parasite after 72 hr at the concentration of 0.5 (ug/mL); format: functional
[37] = tested on: Trypanosoma cruzi; assay: Growth inhibition of the intracellular Trypanosoma cruzi was measured by no. of parasites per 100 myoblasts (T. cruzi ) after 48 hr at the concentration of 0.5 (ug/mL); format: functional

N#CSCCOc1ccc(OCc2ccccc2)cc1
IC50 [1]: 8.1 µM

C=CCOc1ccc(Oc2ccccc2)cc1I
IC50 [1]: 91 µM

N#CSCCOc1ccc(Oc2ccccc2)cc1
R [2]: 76.3%
Myoblasts with parasites [3]: 15%
R [4]: 57%
Myoblasts with parasites [5]: 17%
Myoblasts with parasites [6]: 31.5%
Myoblasts with parasites [7]: 26%
R [8]: 218%
R [9]: 238%
R [10]: 28%
Myoblasts with parasites [11]: 38%
Myoblasts with parasites [12]: 19.8%
Myoblasts with parasites [13]: 24.8%
IC50 [1]: 2.2 µM
Myoblasts with parasites [14]: 19.3%
Myoblasts with parasites [15]: 16.3%
R [16]: 733.5%
Myoblasts with parasites [17]: 27.5%
R [18]: 85.5%
Myoblasts with parasites [19]: 18.3%
R [20]: 85%
R [21]: 91.8%
Myoblasts with parasites [22]: 20.3%
Myoblasts with parasites [23]: 22%
R [24]: 239.5%
R [25]: 63.5%
Myoblasts with parasites [26]: 8.3%
R [27]: 59.3%
R [28]: 48%
R [29]: 69.3%
R [30]: 270.5%
Myoblasts with parasites [31]: 20.5%
Myoblasts with parasites [32]: 15.5%
R [33]: 578.5%
R [34]: 124.5%
Myoblasts with parasites [35]: 21.5%
Myoblasts with parasites [36]: 12.5%
R [37]: 98%

CCOC(=O)SCCOc1ccc(Oc2ccccc2)cc1
IC50 [1]: 15.1 µM

C=CCOc1ccc(Oc2ccccc2)cc1Cl
IC50 [1]: > 250 µM

CC1CS(=O)(=O)CCN1/N=C/c1ccc([N+](=O)[O-])o1 (stereo not given) [NIFURTIMOX]
Myoblasts with parasites [3]: 12.5%
Myoblasts with parasites [7]: 34.5%
IC50 [1]: 8.6 µM
Myoblasts with parasites [14]: 14%
Myoblasts with parasites [17]: 20%
R [21]: 80.25%
R [24]: 155%
R [25]: 70.5%
R [29]: 64.5%
R [33]: 321%
Myoblasts with parasites [35]: 16.25%

C/C=C/Oc1ccc(Oc2ccccc2)cc1
IC50 [1]: > 440 µM

C=CCOc1ccc(Oc2ccc([N+](=O)[O-])cc2)cc1
IC50 [1]: 230 µM

C=CCOc1ccc(Cl)cc1Cl
IC50 [1]: 282 µM

CC(C)COC(=O)SCCOc1ccc(Oc2ccccc2)cc1
IC50 [1]: 19.1 µM

C=CCOc1ccc(Oc2ccccc2)cc1[N+](=O)[O-]
IC50 [1]: 185 µM

Clc1ccc(OCCOC2CCCCO2)c(Cl)c1 (stereo not given)
IC50 [1]: 93 µM

Brc1cc(Oc2ccccc2)ccc1OCCOC1CCCCO1 (stereo not given)
IC50 [1]: 67 µM

C=CCOc1ccc(Oc2ccc(Br)cc2)cc1
IC50 [1]: > 250 µM

c1ccc(Oc2ccc(OCC3CS3)cc2)cc1 (stereo not given)
IC50 [1]: 3.9 µM

C=CCOc1ccc(Oc2ccc(C(C)=O)cc2)cc1
IC50 [1]: 300 µM

CCSC(=O)SCCOc1ccc(Oc2ccccc2)cc1
IC50 [1]: 37.7 µM

C=CCSC(=S)OCCOc1ccc(Oc2ccccc2)cc1
IC50 [1]: 96.1 µM

CCSC(=O)OC/C=C(\C)CCC=C(C)C
IC50 [1]: 298 µM

CCOC(=S)SCCOc1ccc(Oc2ccccc2)cc1
IC50 [1]: 41.9 µM

C=CCOc1ccc(Oc2ccc(Cl)cc2)cc1
IC50 [1]: > 250 µM

C=CCOc1ccc(Sc2ccccc2)cc1
IC50 [1]: 324 µM

C=CCOc1ccc(Oc2ccc(C(=O)c3ccccc3)cc2)cc1
IC50 [1]: > 330 µM

c1ccc(Cc2ccc(OCCOC3CCCCO3)cc2)cc1 (stereo not given)
IC50 [1]: 282 µM

N#CSCCCOc1ccc(Oc2ccccc2)cc1
IC50 [1]: 3.5 µM

Clc1cc(Oc2ccccc2)ccc1OCCOC1CCCCO1 (stereo not given)
IC50 [1]: 143 µM

C=CCOc1ccc(Oc2ccccc2)cc1Br
IC50 [1]: 182 µM

C=CCOc1ccc(Oc2ccccc2)cc1
IC50 [1]: 221 µM

CCSC(=O)OC/C=C(\C)CCC1OC1(C)C (stereo not given)
IC50 [1]: > 380 µM

N#CSCCOc1ccc(Cc2ccccc2)cc1
IC50 [1]: 13.4 µM

CCNC(=O)SCCOc1ccc(Oc2ccccc2)cc1
IC50 [1]: 17 µM

C=CCOc1ccc(Oc2ccccc2)cc1NC(C)=O
IC50 [1]: 97 µM

Brc1ccc(Oc2ccc(OCCOC3CCCCO3)cc2)cc1 (stereo not given)
IC50 [1]: 85 µM

c1ccc(COc2ccc(OCCOC3CCCCO3)cc2)cc1 (stereo not given)
IC50 [1]: 121 µM
